Experimental data: ChEMBL document CHEMBL1130421, “A facile, alternative synthesis of 4'-thioarabinonucleosides and their biological activities” (J Med Chem, 1997)
Values after ≈ are worked out from the molar mass of the structure shown.

Tests used:
CCRF-HSB-2 = experiment: Antiproliferative effects on CCRF-HSB-2 (human leukemia) cells.; type: functional, cell-based
In short: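 CCRF-HSB-2 cells at 1.1 × 10⁵ cells/mL in RPMI 1640 + 10% FBS. Compound added in medium or PBS as serial 0.5 log₁₀ dilutions. Incubated 3 days at 37 °C, 5% CO₂. MTT then added for another 4 h; formazan solubilized in acidic DMF/SDS. A570 read against 690 nm reference. IC50 read graphically from dose-inhibition curve.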

Human alphaherpesvirus 1 = experiment: Antiviral activity against herpes simplex virus-1 VR-3 strain in HEL ([…]) cells.; type: functional; conditions: Human alphaherpesvirus 1, HEL; read-out: ED50 (the source's name)
In short: (§1)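 Plaque reduction assay in HEL cells. Strains: HSV-1 VR-3, HSV-2 MS, HCMV AD 169. Run as described earlier.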

Human alphaherpesvirus 2 = experiment: Antiviral activity against herpes simplex virus-2 (HSV-2) Ms strain in HEL ([…]) cells.; type: functional; conditions: Human alphaherpesvirus 2, HEL; read-out: ED50 (the source's name); in short: as §1
Human alphaherpesvirus 3 = experiment: Antiviral activity against varicella zoster virus (VZV) Oka strain in HEL ([…]) cells.; type: functional; conditions: Human alphaherpesvirus 3, HEL; read-out: ED50 (the source's name)
Human betaherpesvirus 5 = experiment: Antiviral activity against human cytomegalovirus (HCMV) AD 169 strain HEL ([…]) cells.; type: functional; conditions: Human betaherpesvirus 5, HEL; read-out: ED50 (the source's name); in short: as §1

Row | Structure (SMILES) | IC50 (CCRF-HSB-2) [µg/mL] | EC50 (Human alphaherpesvirus 1) [µg/mL] | EC50 (Human alphaherpesvirus 2) [µg/mL] | EC50 (Human alphaherpesvirus 3) [µg/mL] | EC50 (Human betaherpesvirus 5) [µg/mL]
1 | O=c1[nH]c(=O)n([C@@H]2S[C@H](CO)[C@@H](O)[C@@H]2O)cc1/C=C/Cl | > 100 | 0.97 (≈ 3.02 µM) | 71 (≈ 221 µM) | > 50 | > 50
2 | O=c1[nH]c(=O)n([C@H]2S[C@H](CO)[C@@H](O)[C@@H]2O)cc1I | > 100 | > 100 | > 100 | > 50 | > 50
3 | Nc1nc(O)c2ncn([C@@H]3S[C@H](CO)[C@@H](O)[C@@H]3O)c2n1 | 0.29 (≈ 0.969 µM) | 0.49 (≈ 1.64 µM) | 0.59 (≈ 1.97 µM) | 0.11 (≈ 0.368 µM) | 0.01 (≈ 0.0334 µM)
4 | Nc1nc(N)c2ncn([C@H]3S[C@H](CO)[C@@H](O)[C@@H]3O)c2n1 | > 100 | > 100 | > 100 | > 50 | > 50
5 | O=c1[nH]c(=O)n([C@H]2S[C@H](CO)[C@@H](O)[C@@H]2O)cc1/C=C/Cl | > 100 | > 100 | > 100 | > 50 | > 50
6 | O=c1[nH]c(=O)n([C@@H]2S[C@H](CO)[C@@H](O)[C@@H]2O)cc1/C=C/Br | > 100 | 0.82 (≈ 2.25 µM) | 58 (≈ 159 µM) | 0.2 (≈ 0.548 µM) | > 50
7 | O=c1[nH]c(=O)n([C@H]2S[C@H](CO)[C@@H](O)[C@@H]2O)cc1/C=C/Br | > 100 | > 100 | > 100 | > 50 | > 50
8 | CCc1cn([C@H]2S[C@H](CO)[C@@H](O)[C@@H]2O)c(=O)[nH]c1=O | > 100 | > 100 | > 100 | > 50 | > 50
9 | Nc1ncnc2c1ncn2[C@H]1S[C@H](CO)[C@@H](O)[C@@H]1O | > 100 | > 100 | > 100 | > 50 | > 50
10 | Cc1cn([C@@H]2S[C@H](CO)[C@@H](O)[C@@H]2O)c(=O)[nH]c1=O | > 100 | 0.77 (≈ 2.81 µM) | 4.6 (≈ 16.8 µM) | 6.6 (≈ 24.1 µM) | 44 (≈ 160 µM)
11 | O=c1[nH]c(=O)n([C@@H]2S[C@H](CO)[C@@H](O)[C@@H]2O)cc1I | > 100 | 3.5 (≈ 9.06 µM) | 13.6 (≈ 35.2 µM) | 27.1 (≈ 70.2 µM) | > 50
12 | Nc1ncnc2c1ncn2[C@@H]1S[C@H](CO)[C@@H](O)[C@@H]1O | 14.8 (≈ 52.2 µM) | 18.4 (≈ 64.9 µM) | 13.5 (≈ 47.7 µM) | 1.85 (≈ 6.53 µM) | 1.36 (≈ 4.8 µM)
13 | Cc1cn([C@H]2S[C@H](CO)[C@@H](O)[C@@H]2O)c(=O)[nH]c1=O | 42 (≈ 153 µM) | > 100 | > 100 | > 50 | > 50
14 | CCc1cn([C@@H]2S[C@H](CO)[C@@H](O)[C@@H]2O)c(=O)[nH]c1=O | > 100 | 0.43 (≈ 1.49 µM) | 6.5 (≈ 22.5 µM) | > 50 | > 50
15 | Nc1nc(N)c2ncn([C@@H]3S[C@H](CO)[C@@H](O)[C@@H]3O)c2n1 | 0.2 (≈ 0.67 µM) | 0.52 (≈ 1.74 µM) | 0.4 (≈ 1.34 µM) | 0.11 (≈ 0.369 µM) | 0.022 (≈ 0.0737 µM)
16 | Nc1nc2c(ncn2COCCO)c(=O)[nH]1 [ACYCLOVIR] | > 100 | 0.14 (≈ 0.622 µM) | 0.23 (≈ 1.02 µM) | – | 6.9 (≈ 30.6 µM)
17 | Nc1ccn([C@@H]2O[C@H](CO)[C@@H](O)[C@@H]2O)c(=O)n1 [CYTARABINE] | 0.0086 (≈ 0.0354 µM) | – | – | – | –
18 | Nc1nc2c(ncn2COC(CO)CO)c(=O)[nH]1 [GANCICLOVIR] | 17 (≈ 66.6 µM) | 0.016 (≈ 0.0627 µM) | 0.039 (≈ 0.153 µM) | 0.21 (≈ 0.823 µM) | 0.21 (≈ 0.823 µM)
19 | O=c1[nH]c(=O)n([C@@H]2O[C@H](CO)[C@@H](O)[C@@H]2O)cc1/C=C/Br [SORIVUDINE] | > 100 | 0.036 (≈ 0.103 µM) | 62 (≈ 178 µM) | 0.0013 (≈ 0.00372 µM) | > 50
20 | Nc1ncnc2c1ncn2[C@@H]1O[C@H](CO)[C@@H](O)[C@@H]1O [VIDARABINE] | 12.9 (≈ 48.3 µM) | 17.1 (≈ 64 µM) | 6.6 (≈ 24.7 µM) | 1.17 (≈ 4.38 µM) | 6.45 (≈ 24.1 µM)
